Screening results: PubChem BioAssay, The Scripps Research Institute Molecular Screening Center
The list is not random: actives were taken first. Their share in the collection is about 4.5%.
GPR7 antagonist: human neuropeptides B/W receptor 1 antagonism. P48145. GPR7-expressing cells, fluorescence antagonist assay. inhibition, % at 4.4 µM. actives 1.1% (n = 290,000). AID 1861; in the data active = inhibition above about 16%, passing the limit was not always enough;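 note: cells stimulated with the agonist NPW; 0% = agonist with vehicle and 100% = vehicle without agonist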
TAAR1 antagonist: human TAAR1 antagonism. Q96RJ0. CHO RD-HGA16 TAAR1, Fluo-8 calcium fluorescence, antagonist. inhibition, % at 3 µM. actives 1.5% (n = 360,000). AID 624466;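 active = inhibition above a per-plate cutoff, the mean inhibition of test compounds on that plate plus 3 SD, cut at about 49% in these data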;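 note: 0% = DMSO plus EC80 beta-PEA response and 100% = DMSO alone without agonist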
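Assay system: RD-HGA16 CHO cells with stable hTAAR1 and Gα16 / Reagent: EC80 β-phenethylamine stimulus / Doses: 3 µM, single point / Timing: dye loading 75 min at 37 °C, then 30 min room temperature / Measured by: Fluo-8 intracellular calcium dye fluorescence, real-time kinetic reads / Controls: vehicle wells and EC80 agonist wells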
TAAR1 agonist: human TAAR1 agonism | actives 0.99% (n = 360,000) | Q96RJ0 | activation, % at 3 µM | CHO RD-HGA16 TAAR1, Fluo-8 calcium fluorescence; vehicle wells 0%, saturating PEA agonist 100% | AID 624467;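 active = activation above the mean activation of all test compounds in the run plus 3 SD, cut at about 38% in these data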
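Assay system: CHO-derived RD-HGA16 cells with stable Gα16 and human TAAR1; timing: 17-24 h seeding, 75 min 37 °C dye, 30 min RT; read-out: % activation from peak over basal fluorescence ratio, DMSO-to-PEA scaled; measured by: kinetic Fluo-8 calcium fluorescence; benchmarks: low control DMSO, high control PEA (EC100); doses: 3 µM single concentration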
OX1R antag-1: blocks the human orexin 1 receptor; O43613; CHO/OX1R cells, Fluo-8 calcium fluorescence, orexin A; inhibition, % at 5 µM; actives 0.43% (n = 330,000); AID 434989;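 active = inhibition above its plate's threshold, mean inhibition of all tested compounds on the plate plus 3 SD, cut at about 37% in these data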;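 note: 0% = orexin A challenge wells and 100% = SB-334867-A antagonist wells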
Target sequence (O43613 whole entry, looked up): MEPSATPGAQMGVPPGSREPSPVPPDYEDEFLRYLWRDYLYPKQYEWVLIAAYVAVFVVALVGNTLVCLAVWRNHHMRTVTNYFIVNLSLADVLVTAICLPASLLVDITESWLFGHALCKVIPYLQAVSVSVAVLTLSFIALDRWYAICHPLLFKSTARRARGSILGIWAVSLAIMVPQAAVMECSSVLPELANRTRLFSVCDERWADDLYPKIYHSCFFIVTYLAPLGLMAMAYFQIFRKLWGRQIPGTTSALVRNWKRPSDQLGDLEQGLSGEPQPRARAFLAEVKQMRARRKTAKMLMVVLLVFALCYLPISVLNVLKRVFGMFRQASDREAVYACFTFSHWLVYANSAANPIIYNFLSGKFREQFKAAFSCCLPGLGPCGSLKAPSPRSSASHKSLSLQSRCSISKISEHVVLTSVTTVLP
CHO parental Ca: counter-screen for OX1R antagonists: effect in parental CHO cells; parental CHO-K1, ATP-induced calcium, Fluo-8 fluorescence; inhibition, % at 5.6 µM; actives 0.63% (n = 330,000); AID 463079;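 active = inhibition above that plate's mean sample inhibition plus 3 SD, cut at about 26% in these data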;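 note: 0% = ATP-challenged DMSO wells and 100% = DMSO wells without ATP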
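Measured by: calcium-sensitive Fluo-8 fluorescence / Test system: CHO parental line / Controls: ATP-challenged DMSO wells low, unchallenged DMSO wells high / Measure: % inhibition / Compound: single nominal dose of 5.6 µM per compound / Replicates: single well per compound, no replicates / Reagent: ATP as calcium-mobilizing challenge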
OX1R antag-2: antagonists of human orexin 1 receptor (OX1R) | O43613 | OX1R-expressing cells, FRET antagonist read-out | inhibition, % at 6.6 µM | actives 1.8% (n = 330,000) | AID 485270; in the data active = inhibition mostly above about 38%, no sharp cut-off; inactive = mostly below about 40%;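 note: 0% = agonist challenge alone and 100% = reference antagonist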
OX1R HTRF confirm: confirmation of human orexin 1 receptor antagonists, HTRF format; shares compounds with OX1R antag-2; actives 49% (n = 1,800); OX1R-expressing cells, HTRF antagonist assay; inhibition, % at 6.6 µM; in the data active = inhibition above about 55%;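 note: CHO cells expressing OX1R stimulated with orexin A at about EC80; 0% = agonist challenge alone and 100% = reference antagonist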
CHO-K1 HTRF cnt: counter-screen for OX1R antagonists: effect in parental CHO-K1 cells | actives 48% (n = 1,800) | shares compounds with OX1R antag-2 | inhibition, % at 6.6 µM | HTRF counterscreen; in the data active = inhibition above about 17%;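 note: 0% = agonist challenge with vehicle and 100% = vehicle alone without agonist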
* = called active by the depositor; . = not tested or not shown.

SMILES	GPR7 antagonist	TAAR1 antagonist	TAAR1 agonist	OX1R antag-1	CHO parental Ca	OX1R antag-2	OX1R HTRF confirm	CHO-K1 HTRF cnt
Brc1cccc(-c2nnc(SCc3nc4ccccc4[nH]3)o2)c1	-4	0	8	-3	-14	80*	28	0
CCOC(=O)C(=O)N=Nc1c(O)n(C)c2ccccc12	-12	20	0	-91	-6	183*	49	75*
CC(C)=CC(=O)NCC1CCN(C(=O)C(=O)c2cc3ccccc3o2)CC1	.	-3	4	.	.	.	.	.
O=C(NCCc1ccccc1)[C@@H]1CC=C[C@@H]2CCN(Cc3ccc(Cl)c(Cl)c3)C(=O)[C@@H]21	.	17	32	17	-29	82*	66*	5
COC(=O)c1cc(S(=O)(=O)NCC2CCN(C(=O)C(=O)c3cccs3)CC2)cs1	.	-19	3	.	.	.	.	.
COc1ccc(NS(=O)(=O)c2ccc(Cl)c(NC(=O)c3cccnc3Cl)c2)cc1	-1	-13	5	-3	-8	13	.	.
O=C(NNC(=O)c1ccc([N+](=O)[O-])cc1Cl)c1ccncc1	-1	-10	0	-11	-6	103*	39	44*
CN(CC(=O)Nc1ccccc1C(F)(F)F)C(=O)c1ccc2c(=O)n3c(nc2c1)CCC3	.	-10	3	-16	-12	0	.	.
O=[N+]([O-])c1cccc(COc2ncnc3cc([N+](=O)[O-])ccc23)c1	-11	-32	0	-20	-4	91*	46	48*
CCc1cc(Cn2nc(-c3ccccc3)cc2C(=O)NCc2ccc(C)cc2)on1	.	22	5	-16	-11	20	.	.
COc1ccc(-c2nc(-c3ccccc3)c(-c3cccs3)[nH]2)cc1OC	2	44	15	-19	-2	28	.	.
O=C1NC2(Nc3ccccc31)C(=O)Nc1ccccc12 (stereo not drawn)	-6	22	14	-8	-25	80*	22	6
C=CCN1C(=O)/C(=C\C=C2\N(C)c3ccccc3C2(C)C)SC1=S	-4	34	19	1	6	5	.	.
CCC(=O)Nc1ccc2c(c1)C(=O)N(C)C2=O	2	-10	3	-23	2	24	.	.
COc1ccccc1C(=O)Nc1sc2c(c1C(N)=O)CCCC2	-2	1	2	-4	-4	79*	69*	5
O=C(Nc1ccnn1C1CCN(Cc2c[nH]c3ccccc23)CC1)c1ccccc1	12	-14	2	-4	-6	2	.	.
COc1cc(NC(=O)[C@@H]2CCCN2S(=O)(=O)c2cccc3cccnc23)cc(OC)c1OC	.	8	12	-29	-17	28	.	.
Cc1ccc(C(=O)Nc2nc(-c3ccccn3)cs2)s1	.	1	5	7	-12	6	.	.
CCCN1CCCCC(NC(=O)c2ccc(Cl)cc2Cl)C1=O (stereo not drawn)	.	12	-1	.	.	.	.	.
Clc1cccc(/C=N\Nc2nccs2)c1	-2	-14	17	-11	-28	82*	19	-11
Cc1nn(C)cc1/C=N/NC(=O)c1ccc2c(c1)OCO2	19	-4	4	-8	0	83*	10	9
CCOc1cccc(C=NNC(=O)C(=O)Nc2cccc(C(F)(F)F)c2)c1O	.	14	6	.	.	.	.	.
CCN1CCN(CCCNC(=O)c2cc3cc4ccc(OC)cc4nc3o2)CC1	-8	.	.	-30	-23	104*	37	41*
Cc1cccc(-n2c3nc(=O)[nH]c(=O)c-3cc3cc([N+](=O)[O-])ccc32)c1	9	-5	0	-6	2	77*	68*	66*
COc1cccc2sc(Nc3nc(-c4ccncc4)cs3)nc12	9	5	0	16	6	82*	98*	8
